Calls of active or inactive are those of the source. The rule behind the calls is not given here.
Tests used:
Homo sapiens [1] = species on record: Homo sapiens; assay: Selectivity ratio, ratio of IC50 for recombinant human N-terminal FLAG-tagged mTOR (1362 to end amino acids) to IC50 for recombinant human His-tagged PIK3CD/PIK3R1 expressed in baculovirus expression system
Homo sapiens [2] = species on record: Homo sapiens; assay: Selectivity ratio, ratio of IC50 for recombinant human His-tagged PIK3CG expressed in baculovirus expression system to recombinant human His-tagged PIK3CD/PIK3R1 expressed in baculovirus expression system
Homo sapiens [3] = species on record: Homo sapiens; assay: Selectivity ratio, ratio of IC50 for recombinant human N-terminal FLAG-tagged mTOR (1362 to end amino acids) to IC50 for recombinant human PI3Kalpha
Homo sapiens [4] = species on record: Homo sapiens; assay: Inhibition of PI3K in human HCT116 cells assessed as reduction in AKT phosphorylation at S473 residue at 0.02 to 0.5 uM after 16 hrs by Western blot analysis; assay type: cell-based
Summary of the method: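 Immunoblot of HCT116 lysates (RIPA). 40 μg protein per lane on 10−12% SDS-PAGE, transferred to nitrocellulose, blocked 0.5 h in 5% milk/TBST. Primary antibodies 1:1000 overnight at 4 °C, secondary 1:1000 for 1 h, bands visualized by enhanced ECL.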

[5] = Selectivity index, ratio of IC50 for human LO2 cells to IC50 for human HCT116 cells; assay type: toxicity; conditions: LO2 cells and HCT116 cells, read-out: Ratio IC50
Summary of the method: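 Ratio of IC50s from the MTT assay: PBMC or LO2 cells versus HCT116. Cells seeded at 2000/well, attached overnight at 37 °C, treated 96 h, MTT 4 h, formazan dissolved in DMSO, A570.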

Mus musculus = assay: In vivo inhibition of PI3K/HDAC in tumor of human HCT116 cells xenografted in athymic nude BALB/c mouse assessed as reduction in phosphorylated Ki67 expression by DAB staining based immunohistochemistry method; assay type: functional, organism-based
Summary of the method: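 HCT116 xenograft tumors from treated and vehicle mice stained immunohistochemically for Ki67, acetyl-H3 and p-AKT(S473) (200×); integrated optical density quantified; mean ± SEM, n = 5−7, one-way ANOVA versus vehicle.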

HGC-27 = assay: Antitumor activity against human HGC27 cells xenografted in athymic nude BALB/c mouse assessed as tumor growth inhibition at 30 mpk, ip measured 2 times every week; assay type: functional; conditions: HGC-27, ip, read-out: TGI
Summary of the method: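 HGC-27 xenograft: 2 × 10^6 cells in 0.2 mL saline s.c. right flank of female BALB/c-nu/nu mice (6–8 weeks); randomized at 100–200 mm3. Oral dosing in 0.5% cmc with Tween 80, intraperitoneal in saline; vehicle given orally daily.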

Structure (SMILES)	Ratio IC50 (Homo sapiens [1])	Ratio IC50 (Homo sapiens [2])	Ratio IC50 (Homo sapiens [3])	inhibition (Homo sapiens [4])	selectivity ratio [5]	inhibition (Mus musculus)	inhibition in vivo at 30 mg/kg (HGC-27)
COc1ccc(-c2cc(OCCN(C)c3ncc(C(=O)NO)cn3)c3ncnc(C)c3c2)cn1	> 27	> 5	> 27	Active	1430		
COc1ncc(-c2cc(OCCCCCCC(=O)NO)c3ncnc(C)c3c2)cc1F						Dose-dependent effect	62.6%
